Here are results for 10 compounds from ChEMBL document CHEMBL4715715, “Synthesis and biological evaluation of arylcinnamide linked combretastatin-A4 hybrids as tubulin polymerization inhibitors and apoptosis inducing agents” (Bioorg Med Chem Lett, 2016).

Type in all cases: functional
In one assay the test system is MCF7. Description: Antiproliferative activity against human MCF7 cells assessed as cell growth inhibition measured after 48 hrs by SRB assay. The procedure, abridged: (§1)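 Sulforhodamine B (SRB) cell-staining assay across a panel of human cancer lines. Growth inhibition is reported as GI50.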
In the next assay the test system is DU-145. Kind of assay: Antiproliferative activity against human DU-145 cells assessed as cell growth inhibition measured after 48 hrs by SRB assay. The procedure, abridged: as §1
A general note: In SRB staining, fixed cells bind dye roughly in proportion to their protein.

The next assay deals with HOP-62. Kind of assay: Antiproliferative activity against human HOP-62 cells assessed as cell growth inhibition measured after 48 hrs by SRB assay. The gist of the method: as §1
Another assay deals with HeLa. Kind of assay: Antiproliferative activity against human HeLa cells assessed as cell growth inhibition measured after 48 hrs by SRB assay. The procedure, abridged: as §1
The next assay concerns K562. Description: Antiproliferative activity against human K562 cells assessed as cell growth inhibition measured after 48 hrs by SRB assay. The procedure, abridged:
as §1

For a further assay, the system named is SK-OV-3. Kind of assay: Antiproliferative activity against human SK-OV-3 cells assessed as cell growth inhibition measured after 48 hrs by SRB assay. The procedure, abridged:
as §1

For the next assay, the system named is COLO 205. Kind of assay: Antiproliferative activity against human COLO 205 cells assessed as cell growth inhibition measured after 48 hrs by SRB assay. The gist of the method:
as §1

The next assay deals with MIA PaCa-2. Description: Antiproliferative activity against human MIA Paca-2 cells assessed as cell growth inhibition measured after 48 hrs by SRB assay. The procedure, abridged: as §1

As usually defined, the GI50 is the concentration that inhibits growth by half.

As to `COc1ccc(/C=C\c2cc(OC)c(OC)c(OC)c2)c(NC(=O)/C=C/c2ccc([N+](=O)[O-])cc2)c1O`, the GI50 turned out to be 0.072 µM in the assay on MCF7; 0.085 µM in the assay with DU-145; 0.061 µM with HOP-62; 15.7 µM in the assay on HeLa; 0.097 µM with K562; 17 µM with SK-OV-3. For the same compound, the 50% growth inhibitory concentration (GI50) in the assay with COLO 205 worked out at 10.3 µM; with MIA PaCa-2 it was 40.8 µM.

In the case of `COc1cccc(/C=C/C(=O)Nc2c(/C=C\c3cc(OC)c(OC)c(OC)c3)ccc(OC)c2O)c1`, the GI50 in the assay on MCF7 was 59.5 µM; in the assay on DU-145 it was over 100 µM; in the assay with HOP-62, 65.4 µM; in the assay on HeLa, 18.1 µM; in the assay with K562, 0.098 µM; in the assay on SK-OV-3, 17.6 µM. For the same compound, the GI50 was over 100 µM in the assay on COLO 205 and 93.9 µM in the assay on MIA PaCa-2.

Regarding `COc1ccc(/C=C\c2cc(OC)c(OC)c(OC)c2)c(NC(=O)/C=C/c2ccc(C(F)(F)F)cc2)c1O`, the GI50 with MCF7 was 83.7 µM; in the assay with DU-145, over 100 µM; in the assay with HOP-62, over 100 µM; in the assay on HeLa, over 100 µM; in the assay on K562, 58 µM; with SK-OV-3, over 100 µM. For the same compound, the GI50 with COLO 205 and with MIA PaCa-2 was over 100 µM each time.

For `COc1ccc(/C=C\c2cc(OC)c(OC)c(OC)c2)c(NC(=O)/C=C/c2ccc(Cl)cc2)c1O`, the GI50 in the assay with MCF7 was 55.5 µM; in the assay with DU-145, 54.1 µM; in the assay with HOP-62, 79.4 µM; in the assay on HeLa it was 38.8 µM; with K562, 24.9 µM; with SK-OV-3, 62.6 µM. Further, the concentration for 50% growth inhibition (GI50) in the assay on COLO 205 and with MIA PaCa-2 was over 100 µM throughout.

`COc1ccc(/C=C/C(=O)Nc2c(/C=C\c3cc(OC)c(OC)c(OC)c3)ccc(OC)c2O)cc1N`: the GI50 with MCF7 is 0.05 µM; in the assay on DU-145, 0.079 µM; in the assay on HOP-62, 0.044 µM; with HeLa it was 0.091 µM; with K562, 0.089 µM; in the assay on SK-OV-3, 0.097 µM. The results for the GI50 in the assay on COLO 205 and in the assay on MIA PaCa-2 were 0.089 µM and 14.3 µM, respectively.

For the compound `C=CCOc1cccc(/C=C/C(=O)Nc2c(/C=C\c3cc(OC)c(OC)c(OC)c3)ccc(OC)c2O)c1`, the GI50 in the assay with MCF7 worked out at 0.083 µM; in the assay on DU-145 it was 0.085 µM; in the assay with HOP-62 it was 0.06 µM; in the assay on HeLa, 0.0787 µM; in the assay with K562, 0.091 µM; in the assay with SK-OV-3 it was 0.082 µM. In addition, the 50% growth inhibitory concentration (GI50) with COLO 205 was 18 µM; in the assay on MIA PaCa-2 it was 0.098 µM.

For `COc1ccc(/C=C/C(=O)Nc2c(/C=C\c3cc(OC)c(OC)c(OC)c3)ccc(OC)c2O)cc1[N+](=O)[O-]`, the GI50 in the assay on MCF7 turned out to be 19.4 µM; with DU-145, 64.7 µM; with HOP-62, 71.3 µM; in the assay with HeLa, 49.2 µM; in the assay on K562, 46.8 µM; with SK-OV-3, 52.6 µM. The GI50 in the assay with COLO 205 and in the assay with MIA PaCa-2 was over 100 µM throughout.

Turning to `COc1cc(/C=C/C(=O)Nc2c(/C=C\c3cc(OC)c(OC)c(OC)c3)ccc(OC)c2O)ccc1N`, the GI50 amounted to 0.074 µM in the assay with MCF7; 0.085 µM in the assay on DU-145; 0.031 µM with HOP-62; 0.09 µM with HeLa; 0.082 µM in the assay with K562; 0.094 µM in the assay on SK-OV-3. Further, the GI50 came out at 0.086 µM in the assay with COLO 205 and 0.097 µM in the assay on MIA PaCa-2.

In the case of `C#CCOc1cccc(/C=C/C(=O)Nc2c(/C=C\c3cc(OC)c(OC)c(OC)c3)ccc(OC)c2O)c1`, the GI50 in the assay with MCF7 is 11.6 µM; in the assay with DU-145, 96.4 µM; in the assay with HOP-62 it was over 100 µM; with HeLa it was over 100 µM; in the assay with K562, over 100 µM; in the assay with SK-OV-3, over 100 µM. In addition, the GI50 in the assay with COLO 205 and in the assay on MIA PaCa-2 was over 100 µM in each case.

As for `COc1cc(/C=C/C(=O)Nc2c(/C=C\c3cc(OC)c(OC)c(OC)c3)ccc(OC)c2O)ccc1O`, the GI50 in the assay with MCF7 was 0.06 µM; in the assay on DU-145, 0.072 µM; with HOP-62 it was 0.079 µM; with HeLa, 0.09 µM; with K562, 0.093 µM; with SK-OV-3, 0.096 µM. For the same compound, the concentration for 50% growth inhibition (GI50) in the assay on COLO 205 and in the assay with MIA PaCa-2 was 0.098 µM in each case.
